Bridge positions count the residues as written; N and C are the ends. Square brackets hold non-standard residues; d marks the D form. Peptide text beside a SMILES is read from it. Ala(2-furyl) = N[C@@H](Cc1ccco1)C(=O)O; Orn(iPr) = CC(C)NCCC[C@H](N)C(=O)O; Aad = N[C@@H](CCCC(=O)O)C(=O)O; Orn = NCCC[C@H](N)C(=O)O; Dab = NCC[C@H](N)C(=O)O
Assays:
[1] = biological target: Vasopressin V1a/V2 (Homo sapiens) (UniProt P30518+P37288); assay: Selectivity ratio of EC50 for human vasopressin V2 receptor to EC50 for human vasopressin V1a receptor
Vasopressin V1a receptor [2] = biological target: T1, Vasopressin V1a receptor (Homo sapiens, UniProt P37288); assay: Agonist activity at recombinant human vasopressin V1a receptor expressed in HEK293 cells by luciferase reporter gene assay; type: functional, cell-based; details: read-out: EC50
Target sequence in this assay (P37288 whole entry): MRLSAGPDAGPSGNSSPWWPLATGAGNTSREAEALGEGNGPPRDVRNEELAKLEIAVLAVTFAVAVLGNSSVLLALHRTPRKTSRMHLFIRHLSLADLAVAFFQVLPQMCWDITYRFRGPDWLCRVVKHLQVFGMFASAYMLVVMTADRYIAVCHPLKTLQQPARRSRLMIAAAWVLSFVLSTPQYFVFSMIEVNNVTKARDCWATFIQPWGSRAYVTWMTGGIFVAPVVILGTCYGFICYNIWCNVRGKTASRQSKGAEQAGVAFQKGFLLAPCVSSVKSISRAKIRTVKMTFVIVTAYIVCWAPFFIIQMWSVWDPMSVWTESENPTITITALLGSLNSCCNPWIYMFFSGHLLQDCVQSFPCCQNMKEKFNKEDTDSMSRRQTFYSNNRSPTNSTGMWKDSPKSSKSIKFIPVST

Vasopressin V1b receptor = biological target: T2, Vasopressin V1b receptor (Homo sapiens, UniProt P47901); assay: Agonist activity at recombinant human vasopressin V1b receptor expressed in Flp-In-293 cells by luciferase reporter gene assay; type: functional, cell-based; details: read-out: EC50
T2 sequence (P47901 whole entry): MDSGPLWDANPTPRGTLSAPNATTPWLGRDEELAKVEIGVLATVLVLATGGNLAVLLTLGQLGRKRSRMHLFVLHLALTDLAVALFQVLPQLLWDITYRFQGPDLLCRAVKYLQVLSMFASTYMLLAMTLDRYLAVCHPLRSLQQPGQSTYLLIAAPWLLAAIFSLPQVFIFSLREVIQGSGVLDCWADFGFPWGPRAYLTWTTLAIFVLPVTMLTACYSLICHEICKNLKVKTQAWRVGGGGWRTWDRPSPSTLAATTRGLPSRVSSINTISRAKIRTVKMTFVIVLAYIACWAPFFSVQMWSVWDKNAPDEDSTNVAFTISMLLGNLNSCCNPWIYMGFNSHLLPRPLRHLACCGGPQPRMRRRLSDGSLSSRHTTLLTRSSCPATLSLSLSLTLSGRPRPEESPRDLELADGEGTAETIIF
Outline: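 Reporter gene assays in HEK293 cells transiently cotransfected with V1a (human or rat) or human V2 receptor vector plus NFAT-luciferase (V1a) or CRE-luciferase (V2) reporter; V1b in Flp-In-293 stably expressing receptor, OT in CHO-K1 stably expressing receptor, both transiently transfected with NFAT-luciferase. Two days post-transfection, peptides added for 5 h at 37 °C, lysis with luciferin, luminescence read.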

Vasopressin V2 receptor [3] = biological target: T3, Vasopressin V2 receptor (Homo sapiens, UniProt P30518); assay: Agonist activity at recombinant human vasopressin V2 receptor expressed in HEK293 cells by luciferase reporter gene assay; type: functional, cell-based
Oxytocin receptor = biological target: T4, Oxytocin receptor (Homo sapiens, UniProt P30559); assay: Agonist activity at human OT receptor expressed in CHO-K1 cells by luciferase reporter gene assay; type: functional, cell-based
T4 sequence (P30559 whole entry): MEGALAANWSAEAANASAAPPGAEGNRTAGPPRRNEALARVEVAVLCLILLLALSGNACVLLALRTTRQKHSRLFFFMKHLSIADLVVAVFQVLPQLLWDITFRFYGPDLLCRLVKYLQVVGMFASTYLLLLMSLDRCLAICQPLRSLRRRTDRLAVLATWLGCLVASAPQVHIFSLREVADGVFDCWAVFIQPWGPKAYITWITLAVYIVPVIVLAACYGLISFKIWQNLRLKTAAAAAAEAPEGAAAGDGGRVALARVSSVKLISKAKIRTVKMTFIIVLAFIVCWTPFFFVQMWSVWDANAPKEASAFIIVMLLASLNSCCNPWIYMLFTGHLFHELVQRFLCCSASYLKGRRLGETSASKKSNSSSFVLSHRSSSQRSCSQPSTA

Homo sapiens [4] = organism: Homo sapiens; assay: Selectivity ratio of EC50 for human vasopressin V1b receptor to EC50 for human vasopressin V1a receptor
Homo sapiens [5] = organism: Homo sapiens; assay: Selectivity ratio of EC50 for human oxytocin receptor to EC50 for human vasopressin V1a receptor
Vasopressin V1a receptor [6] = biological target: Vasopressin V1a receptor (Rattus norvegicus, UniProt P30560); assay: Agonist activity at recombinant rat vasopressin V1a receptor expressed in HEK293 cells by luciferase reporter gene assay; type: functional, cell-based; details: read-out: EC50
Rattus norvegicus [7] = assay: Vasoconstriction in Wistar rat assessed as decay in vasopressive duration of action at 1 nmol/kg, iv bolus measured over 10 sec interval; type: functional
Outline: (§1)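 Fasted male Wistar rats (206–340 g) under isoflurane, then thiobutabarbital 150 mg/kg ip, ventilated, 37–38 °C, with carotid pressure and jugular dosing. Dibenamine 1.8 mg/rat iv pretreatment. Sequence: iv boluses (0.5 mL/kg) of heparinized vehicle, then two reference doses of 0.1 nmol/kg, then two test doses; one matches the reference diastolic pressure rise. Relative duration = reference decay rate / test decay rate; mean ± SEM.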

Rattus norvegicus [8] = assay: Vasoconstriction in Wistar rat assessed as assessed as decay in vasopressive duration of action at 2 nmol/kg, iv bolus measured over 10 sec interval; type: functional; outline: as §1
Vasopressin V1a receptor [9] = biological target: T1, Vasopressin V1a receptor; assay: Partial agonist activity at recombinant human vasopressin V1a receptor expressed in HEK293 cells by luciferase reporter gene assay; type: functional, cell-based
Outline: (§2)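 Same luciferase reporter systems (OT in stable CHO-K1, V1b in stable Flp-In-293, each with transient NFAT-luciferase; V1a in HEK293 with NFAT-luciferase, V2 in HEK293 with CRE-luciferase). Peptides added for 5 h at 37 °C two days post-transfection, luminescence read. Partial agonism means efficacy <70%.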
Target sequence in this assay (P37288 whole entry, looked up): as the sequence (P37288 whole entry) above

Vasopressin V2 receptor [10] = biological target: T3, Vasopressin V2 receptor; assay: Partial agonist activity at recombinant human vasopressin V2 receptor expressed in HEK293 cells by luciferase reporter gene assay; type: functional, cell-based; outline: as §2
Rattus norvegicus [11] = assay: Vasoconstriction in Wistar rat assessed as assessed as decay in vasopressive duration of action at 0.1 nmol/kg, iv bolus measured over 10 sec interval; type: functional
Rattus norvegicus [12] = assay: Vasoconstriction in Wistar rat assessed as assessed as decay in vasopressive duration of action at 6 nmol/kg, iv bolus measured over 10 sec interval; type: functional; outline: as §1

Sequence of Vasopressin V1a/V2 (Homo sapiens) (P30518 whole entry, looked up): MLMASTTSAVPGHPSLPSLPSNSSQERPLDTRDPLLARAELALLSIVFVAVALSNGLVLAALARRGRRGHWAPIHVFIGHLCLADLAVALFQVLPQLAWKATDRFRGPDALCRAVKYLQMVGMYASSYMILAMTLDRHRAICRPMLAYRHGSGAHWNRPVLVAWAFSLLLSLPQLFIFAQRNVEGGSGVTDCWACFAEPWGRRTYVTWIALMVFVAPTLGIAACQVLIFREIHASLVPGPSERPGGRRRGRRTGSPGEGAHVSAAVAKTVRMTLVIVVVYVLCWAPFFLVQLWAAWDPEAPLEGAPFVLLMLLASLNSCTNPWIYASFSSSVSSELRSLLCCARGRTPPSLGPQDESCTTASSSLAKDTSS
Sequence of Vasopressin V1a/V2 (Homo sapiens) (P37288 whole entry, looked up): as the sequence (P37288 whole entry) above
T3 sequence (P30518 whole entry): as the sequence (P30518 whole entry, looked up) above
Sequence of Vasopressin V1a receptor (Rattus norvegicus, UniProt P30560) (P30560 whole entry): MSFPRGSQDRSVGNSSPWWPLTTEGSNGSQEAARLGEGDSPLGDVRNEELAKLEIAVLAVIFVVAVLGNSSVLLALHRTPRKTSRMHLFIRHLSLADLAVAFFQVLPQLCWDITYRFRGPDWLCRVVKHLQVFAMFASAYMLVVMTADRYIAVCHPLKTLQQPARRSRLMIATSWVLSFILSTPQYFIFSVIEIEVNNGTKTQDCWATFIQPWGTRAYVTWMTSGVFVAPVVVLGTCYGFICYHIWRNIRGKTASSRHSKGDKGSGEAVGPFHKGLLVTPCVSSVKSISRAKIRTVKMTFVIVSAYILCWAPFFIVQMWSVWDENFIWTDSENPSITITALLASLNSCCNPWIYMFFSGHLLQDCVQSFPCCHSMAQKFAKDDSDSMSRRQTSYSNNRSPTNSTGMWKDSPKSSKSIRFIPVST

Row | SMILES | Ratio EC50 [1] | EC50 (Vasopressin V1a receptor [2]) [nM] | EC50 (Vasopressin V1b receptor) [nM] | EC50 (Vasopressin V2 receptor [3]; read-out: EC50) [nM] | EC50 (Oxytocin receptor; read-out: EC50) [nM] | Ratio EC50 (Homo sapiens [4]) | Ratio EC50 (Homo sapiens [5]) | EC50 (Vasopressin V1a receptor [6]) [nM] | Time (Rattus norvegicus [7]) [unitless ratio] | EC50 (Oxytocin receptor; cho-k1, read-out: EC50) [nM] | EC50 (Oxytocin receptor; read-out: pEC50 (converted)) [nM] | Time (Rattus norvegicus [8]) [unitless ratio] | Efficacy (Vasopressin V1a receptor [9]) [%] | Efficacy (Vasopressin V2 receptor [10]) [%] | EC50 (Vasopressin V2 receptor [3]; hek293, read-out: EC50) [nM] | EC50 (Vasopressin V2 receptor [3]; read-out: pEC50 (converted)) [nM] | Time (Rattus norvegicus [11]) [unitless ratio] | Time (Rattus norvegicus [12]) [unitless ratio]
1 | CC[C@H](C)[C@@H]1NC(=O)[C@H](Cc2ccco2)NC(=O)[C@@H](N)CSSC[C@@H](C(=O)N2CCC[C@H]2C(=O)N[C@@H](CCCNC(C)C)C(=O)NCC(N)=O)NC(=O)[C@H](CC(N)=O)NC(=O)[C@H](CCC(N)=O)NC1=O (H-C[Ala(2-furyl)]IQNCP[Orn(iPr)]G-NH2; disulfide 1-6) | 360 | 2.6 | 570 | 950 | 260 | 210 | 100 | 0.62 | 1.5 | – | – | – | – | – | – | – | – | –
2 | CC[C@H](C)[C@@H]1NC(=O)[C@H](Cc2ccccc2)NC(=O)[C@@H](N)CSSC[C@@H](C(=O)N2CCC[C@H]2C(=O)N[C@@H](CCCN)C(=O)NCC(N)=O)NC(=O)[C@H](CC(N)=O)NC(=O)[C@H](CCCC(N)=O)NC1=O (H-CFI[Aad](NH2)NCP[Orn]G-NH2; disulfide 1-6) | 1700 | 0.9 | 46 | 1600 | – | 51 | > 11000 | 0.34 | – | > 10000 | > 10000 | 3.4 | < 70 | < 70 | – | – | – | –
3 | CC[C@H](C)[C@@H]1NC(=O)[C@H](Cc2ccccc2)NC(=O)[C@@H](N)CSSC[C@@H](C(=O)N2CCC[C@H]2C(=O)N[C@@H](CCCN)C(=O)NCC(N)=O)NC(=O)[C@H](CC(N)=O)NC(=O)[C@H](CC(=O)N(C)C)NC1=O (H-CFID(NMe2)NCP[Orn]G-NH2; disulfide 1-6) | > 5800 | 1.7 | 62 | – | – | 36 | > 5800 | 1 | 1.6 | > 10000 | > 10000 | – | – | – | > 10000 | > 10000 | – | –
4 | N=C(N)NCCC[C@H](NC(=O)[C@@H]1CCCN1C(=O)[C@@H]1CSSC[C@H](N)C(=O)N[C@@H](Cc2ccc(O)cc2)C(=O)N[C@@H](Cc2ccccc2)C(=O)N[C@@H](CCC(N)=O)C(=O)N[C@@H](CC(N)=O)C(=O)N1)C(=O)NCC(N)=O [VASOPRESSIN] | – | – | – | – | – | – | – | – | – | – | – | – | – | – | – | – | 1 | –
5 | CC[C@H](C)[C@@H]1NC(=O)[C@H](Cc2ccccc2)NC(=O)[C@@H](N)CSSC[C@@H](C(=O)N2CCC[C@H]2C(=O)N[C@@H](CCN)C(=O)NCC(N)=O)NC(=O)[C@H](CC(N)=O)NC(=O)[C@H](CC(N)=O)NC1=O (H-CFINNCP[Dab]G-NH2; disulfide 1-6) | > 3400 | 2.9 | 37 | – | – | 12 | > 3400 | 2 | – | > 10000 | > 10000 | – | – | – | > 10000 | > 10000 | – | 2
